Source: article PMC3782865 (Journal of medicinal chemistry, 2013)
“Also recorded” adds a separate entry of the source. Counter-ions that a name gives are not always drawn. Like-named read-outs stand apart in the source and are kept apart here. One block for each compound: values may come before it.

Key:
RPMI-8226 cells [1] = assay: Viability of RPMI-8226 cells, Alamar Blue assay; assay type: cell-based; settings: for Toxicity to cells as a single agent: 4a 1 µM, 3 27 µM
Summary of the method: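 RPMI-8226 myeloma cells grown in RPMI-1640 with 10% FBS, penicillin, streptomycin and plasmocin in a humidified 5% CO2 incubator. Cells were exposed to bortezomib or carfilzomib for 1 h, then to test compound (1 µM or 27 µM) or mock for 47 h. Viable cells were measured by Alamar Blue dye conversion. Mean ± SEM of three (bortezomib) or two to seven (carfilzomib) biological replicates.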

[2] = tested on: proteasome trypsin-like (Tr-L) sites in NCI-H929 and RPMI-8226 multiple myeloma cells; assay type: cell-based; settings: for IC50: ProteasomeGlo
[3] = tested on: cathepsins in NCI-H929 cells; assay: Cathepsins activity assay; assay type: cell-based; settings: 6 h treatment, Z-FR-amc
Summary of the method: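 Treated and mock-treated cells were washed in PBS and permeabilised on ice with 0.05% digitonin in Tris-HCl pH 7.5 buffer. Cytosol was removed by centrifugation (15 min, 20 000g, 4 °C), and pellets were lysed in Bis-Tris pH 5.5/0.5% CHAPS. Protein-normalised acidic extracts were added to 40 µM substrate in phosphate buffer pH 6.0 with EDTA and DTT. Amc fluorescence was read continuously for 30 min, with rates taken from progress-curve slopes.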

[4] = target: T1, proteasome trypsin-like sites (Mus musculus, UniProt P70195); assay: Inhibition of trypsin-like sites in mice; assay type: in vivo; settings: manuscript in preparation
T1 sequence (P70195 44-277): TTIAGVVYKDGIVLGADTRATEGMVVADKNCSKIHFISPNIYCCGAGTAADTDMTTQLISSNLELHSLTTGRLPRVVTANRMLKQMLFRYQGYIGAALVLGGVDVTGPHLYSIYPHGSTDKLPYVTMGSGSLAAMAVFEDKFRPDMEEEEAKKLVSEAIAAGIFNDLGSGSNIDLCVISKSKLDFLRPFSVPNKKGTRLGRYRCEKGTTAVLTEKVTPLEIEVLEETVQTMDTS

[5] = target: proteasome active sites (β2, β5) in extracts of HEK-293T cells (Homo sapiens, UniProt P28074+Q99436); assay: Competition assays in HEK-293T cell lysate with activity-based probes; assay type: biochemical; settings: HEK-293 extracts
[6] = tested on: trypsin-like (Tr-L) sites of purified 26S proteasomes from rabbit muscles; assay: Inhibition of purified 26S proteasomes, trypsin-like sites; assay type: biochemical; settings: purified rabbit 26S proteasomes
[7] = target: T2, proteasome caspase-like (Casp-L) sites in NCI-H929 and RPMI-8226 multiple myeloma cells (Homo sapiens, UniProt P28072); assay type: cell-based
T2 sequence (P28072 1-239): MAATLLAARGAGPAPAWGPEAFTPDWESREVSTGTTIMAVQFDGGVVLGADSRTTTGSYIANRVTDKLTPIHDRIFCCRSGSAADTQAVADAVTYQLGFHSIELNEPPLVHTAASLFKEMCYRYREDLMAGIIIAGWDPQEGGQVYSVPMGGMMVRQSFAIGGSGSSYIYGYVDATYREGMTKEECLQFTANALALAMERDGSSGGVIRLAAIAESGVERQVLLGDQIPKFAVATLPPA

RPMI-8226 cells [8] = settings: cited from earlier work
[9] = read-out: IC50 Tr-L, NCI-H929, NCI-H929 cells, 6 h treatment

SMILES: O=C(CCCCCCC(=O)Nc1ccccc1)NO [varinostat, reference compound]
Viability (RPMI-8226 cells [1]; 1 µM, 48 h treatment, single agent): 38.6 ± 0.5%

SMILES: CC(C)C[C@H](NC(=O)[C@H](Cc1ccccc1)N=[N+]=[N-])C(=O)N[C@@H](CC(C)C)C(=O)N[C@H](/C=C/S(C)(=O)=O)Cc1ccc(CN)cc1 [compound 4a, N3Phe-Leu-Leu-Phe(4-CH2NH2)VS TFA Salt]
Treatment time to steady-state inhibition of trypsin-like activity ([2]; RPMI-8226 cells): 1 h | Inhibition of cathepsins in cells [3]: Partial inhibition of cathepsins | Toxicity to cells as a single agent (RPMI-8226 cells [1]): not toxic; also recorded: no effect on cells when used as a single agent | Sensitization to bortezomib (RPMI-8226 cells [1]; bortezomib 1 h, then 47 h 4a (1 µM)): sensitized them to bortezomib | Inhibition of trypsin-like sites in mice [4]: capable of inhibiting trypsin-like sites in mice

Inhibition/labeling of proteasome active sites in extracts [5]: reacted with β2 and β5 subunits
SMILES: CC1=CC(C)=[N+]2C1=C(CCCCc1cn([C@@H](Cc3ccccc3)C(=O)N[C@@H](CC(C)C)C(=O)N[C@@H](CC(C)C)C(=O)N[C@H](/C=C/S(C)(=O)=O)Cc3ccc(CN)cc3)nn1)c1c(C)cc(C)n1[B-]2(F)F [compound 19, Bodipy-triazole-Phe-Leu-Leu-Phe(4-CH2NH2)VS TFA Salt]

IC50 (Chym-L)/IC50 (Tr-L) [6]: ≪0.0067
SMILES: Cc1c(O)cccc1C(=O)N[C@H](C(=O)N[C@@H](CO)C(=O)N[C@H](/C=C/S(C)(=O)=O)Cc1ccc(N)cc1)C(C)C [compound 9]

IC50 (Chym-L)/IC50 (Tr-L) [6]: <0.00017
SMILES: CC(C)C[C@@H](/C=C/S(C)(=O)=O)NC(=O)[C@H](CC(C)C)NC(=O)[C@H](Cc1ccc(N)cc1)NC(=O)[C@H](Cc1ccccc1)N=[N+]=[N-] [compound 16]

SMILES: Cc1c(O)cccc1C(=O)N[C@H](C(=O)N[C@@H](CO)C(=O)N[C@H](/C=C/S(C)(=O)=O)Cc1ccc(CN)cc1)C(C)C [compound 8]
Difference in inhibition of trypsin-like activity (IC50) between NCI-H929 and RPMI-8226 cells ([2]; 6 h treatment): greater than 10 fold | IC50 [2, 9]: 200 nM | IC50 ([2]; read-out: IC50 Tr-L, RPMI-8226, RPMI-8226 cells, 6 h treatment): 3200 nM | IC50 [7]: > 30000 nM | Inhibition of cathepsins in cells [3]: did not cause any inhibition of cathepsins

SMILES: CC(C)C[C@H](NC(=O)[C@H](Cc1ccc(N)cc1)NC(=O)[C@H](Cc1ccccc1)N=[N+]=[N-])C(=O)N[C@H](/C=C/S(C)(=O)=O)Cc1ccc(CN)cc1 [compound 11]
Inhibition of cathepsins in cells [3]: behaved similarly to 4a

IC50 (Chym-L)/IC50 (Tr-L) [6]: >375
SMILES: CC(=O)N[C@@H](CCCNC(=N)N)C(=O)N[C@@H](CC(C)C)C(=O)N[C@@H](CCCNC(=N)N)C(=O)[C@@]1(C)CO1 [compound 2]

Inhibition/labeling of proteasome active sites in extracts [5]: reduced the specificity
SMILES: CC1=CC(C)=[N+]2C1=C(CCCCc1cn([C@@H](Cc3ccccc3)C(=O)N[C@@H](Cc3ccc(CN)cc3)C(=O)N[C@@H](CC(C)C)C(=O)N[C@H](/C=C/S(C)(=O)=O)Cc3ccc(CN)cc3)nn1)c1c(C)cc(C)n1[B-]2(F)F [compound 20]

Inhibition/labeling of proteasome active sites in extracts [5]: most potent inhibitor in extracts
SMILES: CC(C)C[C@H](NC(=O)[C@H](Cc1ccc(CN)cc1)NC(=O)[C@H](Cc1ccccc1)N=[N+]=[N-])C(=O)N[C@H](/C=C/S(C)(=O)=O)Cc1ccc(CN)cc1 [compound 12]
Inhibition of cathepsins in cells [3]: slightly more potent inhibitor of cathepsins

SMILES: CC(C)C[C@H](NC(=O)[C@H](Cc1ccncc1)NC(=O)[C@H](Cc1ccccc1)N=[N+]=[N-])C(=O)N[C@H](/C=C/S(C)(=O)=O)Cc1ccc(CN)cc1 [compound 10]
Inhibition of cathepsins in cells [3]: partly reduced cathepsin activity

IC50 [2, 9]: 900 nM | IC50 [7]: > 30000 nM
SMILES: Cc1c(O)cccc1C(=O)N[C@H](C(=O)N[C@@H](CO)C(=O)N[C@@H](CCCNC(=N)N)C(=O)[C@@]1(C)CO1)C(C)C [compound 3]
Treatment time to steady-state inhibition of trypsin-like activity ([2]; RPMI-8226 cells): > 6 h | Toxicity to cells as a single agent (RPMI-8226 cells [1]): no effect on cells when used as a single agent | Toxicity to myeloma cells as a single agent (RPMI-8226 cells [8]): not toxic

IC50 (Chym-L)/IC50 (Tr-L) [6]: >30
SMILES: CC(=O)N[C@@H](CC(C)C)C(=O)N[C@@H](CC(C)C)C(=O)N[C@@H](CCCNC(=N)N)C(=O)[C@@]1(C)CO1 [1a]
